Target: T1, DNA polymerase subunit gamma-1 (Homo sapiens, UniProt P54098)
T1 sequence (P54098 whole entry): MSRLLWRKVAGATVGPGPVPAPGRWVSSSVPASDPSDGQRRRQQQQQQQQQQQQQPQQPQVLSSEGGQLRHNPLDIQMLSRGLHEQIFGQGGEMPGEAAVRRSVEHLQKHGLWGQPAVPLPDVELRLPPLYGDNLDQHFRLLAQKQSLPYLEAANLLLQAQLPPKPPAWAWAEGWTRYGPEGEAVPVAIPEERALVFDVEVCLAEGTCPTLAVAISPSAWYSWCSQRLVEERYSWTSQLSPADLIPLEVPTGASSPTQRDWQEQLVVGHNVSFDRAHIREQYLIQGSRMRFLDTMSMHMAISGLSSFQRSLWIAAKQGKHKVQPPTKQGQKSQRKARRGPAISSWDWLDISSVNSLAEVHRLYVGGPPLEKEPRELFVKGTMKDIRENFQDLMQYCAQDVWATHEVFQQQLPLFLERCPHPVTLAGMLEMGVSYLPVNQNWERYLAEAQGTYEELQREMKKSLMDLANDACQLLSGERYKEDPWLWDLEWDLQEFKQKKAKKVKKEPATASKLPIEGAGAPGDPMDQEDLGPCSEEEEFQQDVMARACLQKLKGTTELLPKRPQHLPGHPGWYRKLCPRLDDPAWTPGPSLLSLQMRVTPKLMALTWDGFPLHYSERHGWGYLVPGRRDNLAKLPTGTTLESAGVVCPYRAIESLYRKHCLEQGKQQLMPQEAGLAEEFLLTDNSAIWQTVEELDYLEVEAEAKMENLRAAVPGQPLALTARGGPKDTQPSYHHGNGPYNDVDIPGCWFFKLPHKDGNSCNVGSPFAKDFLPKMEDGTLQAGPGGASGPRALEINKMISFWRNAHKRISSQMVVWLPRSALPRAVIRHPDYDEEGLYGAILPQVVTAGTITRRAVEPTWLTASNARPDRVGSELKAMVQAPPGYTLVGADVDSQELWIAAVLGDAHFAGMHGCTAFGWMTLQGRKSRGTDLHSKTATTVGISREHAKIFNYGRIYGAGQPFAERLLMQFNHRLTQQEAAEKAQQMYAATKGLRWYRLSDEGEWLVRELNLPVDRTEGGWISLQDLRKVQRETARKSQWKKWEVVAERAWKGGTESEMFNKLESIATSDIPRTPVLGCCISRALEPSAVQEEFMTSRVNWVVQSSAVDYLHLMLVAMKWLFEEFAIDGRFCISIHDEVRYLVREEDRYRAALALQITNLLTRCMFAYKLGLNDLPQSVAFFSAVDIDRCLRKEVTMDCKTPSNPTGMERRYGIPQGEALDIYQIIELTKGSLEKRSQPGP
Assay: Inhibition of human DNA polymerase gamma assessed as incorporation of [alpha-32P]dCTP up to 1mM preincubated for 30 mins by whatman DE81 paper binding assay
Outline: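 Human DNA polymerase α (20 μg/ml) or γ (50 μg/ml) in 50 mM Tris pH 7.5, 50 mM NaCl, activated calf thymus DNA, 20 μM each dNTP, [α-32P]dCTP, 5 mM MgCl2. Nucleotide inhibitor up to 1 mM. 37°C, quenched with EDTA at 30 min. Product measured by DE81 paper binding; IC50 by nonlinear fit.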

IC50: > 1000 µM
Compound: C[C@@]1(F)[C@H](O)[C@@H](COP(=O)(O)OP(=O)(O)OP(=O)(O)O)O[C@H]1n1ccc(=O)[nH]c1=O [GS-461203]
